Test results from the M2OR odorant receptor database.

Columns and labels:
Details in all cases: stereoisomer not certain
OR52I1 (Homo sapiens) = target: T1, OR52I1 (Homo sapiens) (UniProt Q8NGK6)
T1 sequence (whole entry): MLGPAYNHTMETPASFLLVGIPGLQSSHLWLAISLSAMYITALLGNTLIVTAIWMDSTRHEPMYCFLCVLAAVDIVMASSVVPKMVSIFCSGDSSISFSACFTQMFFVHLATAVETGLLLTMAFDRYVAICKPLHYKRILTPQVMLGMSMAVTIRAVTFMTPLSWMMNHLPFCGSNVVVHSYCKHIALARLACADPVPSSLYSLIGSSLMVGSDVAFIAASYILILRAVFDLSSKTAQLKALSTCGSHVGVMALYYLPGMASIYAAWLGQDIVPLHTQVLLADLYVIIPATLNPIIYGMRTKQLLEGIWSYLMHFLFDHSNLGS
Method in brief: (§1)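 Assay methods differ from source to source, frequently being transient luciferase assays in mammalian cell lines. For each receptor–molecule pair, the label responsive (active) applies when the original authors judged the measured signal statistically different from baseline, and non-responsive (inactive) applies otherwise.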

OR52I2 (Homo sapiens) = target: T2, OR52I2 (Homo sapiens) (UniProt Q8NH67)
T2 sequence (whole entry): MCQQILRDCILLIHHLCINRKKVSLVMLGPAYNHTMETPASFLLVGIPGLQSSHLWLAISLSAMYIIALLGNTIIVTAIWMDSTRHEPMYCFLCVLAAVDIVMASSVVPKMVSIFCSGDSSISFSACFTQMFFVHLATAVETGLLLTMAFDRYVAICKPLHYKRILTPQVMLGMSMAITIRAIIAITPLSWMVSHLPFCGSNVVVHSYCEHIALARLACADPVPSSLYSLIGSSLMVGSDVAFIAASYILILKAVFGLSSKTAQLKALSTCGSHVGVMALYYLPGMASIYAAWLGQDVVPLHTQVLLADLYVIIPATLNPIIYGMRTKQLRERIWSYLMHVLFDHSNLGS
Method in brief: as §1

OR52J3 (Homo sapiens) = OR52J3 (Homo sapiens) (UniProt Q8NH60)
Method in brief: as §1

OR52K1 (Homo sapiens) = target: T3, OR52K1 (Homo sapiens) (UniProt Q8NGK4)
T3 sequence (whole entry): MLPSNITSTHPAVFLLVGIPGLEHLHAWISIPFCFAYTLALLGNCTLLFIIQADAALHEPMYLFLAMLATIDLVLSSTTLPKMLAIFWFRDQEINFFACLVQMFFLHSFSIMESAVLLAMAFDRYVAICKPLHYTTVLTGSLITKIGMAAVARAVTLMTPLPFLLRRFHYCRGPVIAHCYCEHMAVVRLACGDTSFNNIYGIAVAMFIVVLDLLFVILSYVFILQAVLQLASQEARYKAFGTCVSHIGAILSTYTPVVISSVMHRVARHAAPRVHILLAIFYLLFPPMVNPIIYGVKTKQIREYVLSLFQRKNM
Method in brief: as §1

OR52K2 (Homo sapiens) = target: T4, OR52K2 (Homo sapiens) (UniProt Q8NGK3)
T4 sequence (whole entry): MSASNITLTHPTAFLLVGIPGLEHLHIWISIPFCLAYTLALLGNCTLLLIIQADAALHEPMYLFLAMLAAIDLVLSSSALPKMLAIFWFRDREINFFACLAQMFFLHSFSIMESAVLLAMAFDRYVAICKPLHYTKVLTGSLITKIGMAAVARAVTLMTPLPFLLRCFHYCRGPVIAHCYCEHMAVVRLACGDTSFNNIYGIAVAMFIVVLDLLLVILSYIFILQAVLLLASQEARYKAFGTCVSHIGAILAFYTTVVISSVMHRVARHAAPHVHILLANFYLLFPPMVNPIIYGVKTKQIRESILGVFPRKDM
Method in brief: as §1

OR52L1 (Homo sapiens) = target: T5, OR52L1 (Homo sapiens) (UniProt Q8NGH7)
T5 sequence (whole entry): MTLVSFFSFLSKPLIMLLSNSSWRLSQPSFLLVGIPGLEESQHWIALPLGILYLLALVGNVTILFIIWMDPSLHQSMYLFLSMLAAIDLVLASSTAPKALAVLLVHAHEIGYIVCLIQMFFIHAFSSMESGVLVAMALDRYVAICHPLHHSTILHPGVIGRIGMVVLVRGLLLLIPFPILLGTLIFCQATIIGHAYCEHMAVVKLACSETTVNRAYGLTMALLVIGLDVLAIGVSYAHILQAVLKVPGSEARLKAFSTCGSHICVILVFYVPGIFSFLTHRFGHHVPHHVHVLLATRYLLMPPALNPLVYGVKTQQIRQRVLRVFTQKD
Method in brief: as §1

OR52M1 (Homo sapiens) = target: T6, OR52M1 (Homo sapiens) (UniProt Q8NGK5)
T6 sequence (whole entry): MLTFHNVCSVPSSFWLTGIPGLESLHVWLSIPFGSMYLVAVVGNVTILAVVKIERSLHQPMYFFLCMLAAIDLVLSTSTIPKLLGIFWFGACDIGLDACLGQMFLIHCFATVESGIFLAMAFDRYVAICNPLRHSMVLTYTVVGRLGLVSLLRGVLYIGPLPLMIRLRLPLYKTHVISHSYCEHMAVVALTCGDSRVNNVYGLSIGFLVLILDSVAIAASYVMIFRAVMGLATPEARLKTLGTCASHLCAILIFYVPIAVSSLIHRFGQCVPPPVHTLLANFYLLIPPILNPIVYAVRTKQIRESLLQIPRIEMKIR
Method in brief: as §1

OR52N1 (Homo sapiens) = target: T7, OR52N1 (Homo sapiens) (UniProt Q8NH53)
T7 sequence (whole entry): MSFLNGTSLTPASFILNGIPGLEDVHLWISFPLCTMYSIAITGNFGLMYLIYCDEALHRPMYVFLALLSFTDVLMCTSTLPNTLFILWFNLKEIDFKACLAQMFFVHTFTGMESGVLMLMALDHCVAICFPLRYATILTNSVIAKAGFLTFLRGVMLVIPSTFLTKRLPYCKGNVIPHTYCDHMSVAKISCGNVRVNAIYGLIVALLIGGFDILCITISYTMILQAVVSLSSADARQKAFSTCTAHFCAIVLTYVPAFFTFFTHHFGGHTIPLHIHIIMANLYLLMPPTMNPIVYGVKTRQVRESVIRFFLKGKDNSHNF
Method in brief: as §1

OR52N2 (Homo sapiens) = target: T8, OR52N2 (Homo sapiens) (UniProt Q8NGI0)
T8 sequence (whole entry): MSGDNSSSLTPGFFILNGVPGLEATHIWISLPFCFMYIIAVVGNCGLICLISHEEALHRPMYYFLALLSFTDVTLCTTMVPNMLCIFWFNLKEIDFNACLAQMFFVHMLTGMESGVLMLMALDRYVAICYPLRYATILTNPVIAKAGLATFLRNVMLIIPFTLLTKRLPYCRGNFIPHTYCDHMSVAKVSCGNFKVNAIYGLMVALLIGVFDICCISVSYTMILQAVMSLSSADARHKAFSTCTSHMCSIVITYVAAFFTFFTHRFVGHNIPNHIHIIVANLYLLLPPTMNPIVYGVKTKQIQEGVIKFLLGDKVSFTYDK
Method in brief: as §1

OR52N4 (Homo sapiens) = target: T9, OR52N4 (Homo sapiens) (UniProt Q8NGI2)
T9 sequence (whole entry): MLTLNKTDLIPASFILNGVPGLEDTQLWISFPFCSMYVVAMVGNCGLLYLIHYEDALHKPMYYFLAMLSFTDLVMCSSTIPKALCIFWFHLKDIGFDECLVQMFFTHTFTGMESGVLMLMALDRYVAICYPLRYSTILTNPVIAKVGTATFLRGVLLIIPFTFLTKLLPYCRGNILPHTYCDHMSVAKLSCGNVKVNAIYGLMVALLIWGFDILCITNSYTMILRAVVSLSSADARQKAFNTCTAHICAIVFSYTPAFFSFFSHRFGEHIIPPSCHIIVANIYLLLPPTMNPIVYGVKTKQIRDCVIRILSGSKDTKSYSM
Method in brief: as §1

OR52N5 (Homo sapiens) = target: T10, OR52N5 (Homo sapiens) (UniProt Q8NH56)
T10 sequence (whole entry): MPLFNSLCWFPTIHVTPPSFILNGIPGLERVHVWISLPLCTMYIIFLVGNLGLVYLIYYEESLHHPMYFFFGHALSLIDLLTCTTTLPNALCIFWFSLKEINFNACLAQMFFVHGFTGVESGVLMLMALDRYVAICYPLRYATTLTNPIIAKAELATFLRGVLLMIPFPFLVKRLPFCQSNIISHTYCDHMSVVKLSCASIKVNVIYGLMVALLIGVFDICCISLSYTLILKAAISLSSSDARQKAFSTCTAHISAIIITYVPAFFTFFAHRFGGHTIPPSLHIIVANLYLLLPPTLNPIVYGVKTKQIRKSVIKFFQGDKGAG
Method in brief: as §1

OR52R1 (Homo sapiens) = target: T11, OR52R1 (Homo sapiens) (UniProt Q8NGF1)
T11 sequence (whole entry): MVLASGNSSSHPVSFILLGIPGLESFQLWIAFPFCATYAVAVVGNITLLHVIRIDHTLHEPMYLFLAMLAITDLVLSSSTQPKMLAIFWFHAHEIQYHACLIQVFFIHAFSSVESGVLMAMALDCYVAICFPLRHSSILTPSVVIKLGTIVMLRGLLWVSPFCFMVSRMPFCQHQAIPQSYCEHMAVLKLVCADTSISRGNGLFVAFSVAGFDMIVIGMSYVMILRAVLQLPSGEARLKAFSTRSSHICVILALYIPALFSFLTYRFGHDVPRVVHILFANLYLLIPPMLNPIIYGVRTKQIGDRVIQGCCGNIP
Method in brief: as §1

OR52W1 (Homo sapiens) = target: T12, OR52W1 (Homo sapiens) (UniProt Q6IF63)
T12 sequence (whole entry): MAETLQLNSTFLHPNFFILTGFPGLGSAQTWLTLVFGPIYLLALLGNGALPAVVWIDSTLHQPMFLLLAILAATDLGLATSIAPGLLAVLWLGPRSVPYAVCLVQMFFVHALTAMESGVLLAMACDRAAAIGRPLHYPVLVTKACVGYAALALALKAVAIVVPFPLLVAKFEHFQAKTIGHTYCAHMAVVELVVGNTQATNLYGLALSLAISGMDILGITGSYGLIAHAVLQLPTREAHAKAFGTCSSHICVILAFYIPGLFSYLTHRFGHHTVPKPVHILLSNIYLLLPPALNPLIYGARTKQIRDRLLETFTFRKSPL
Method in brief: as §1

OR56A1 (Homo sapiens) = target: T13, OR56A1 (Homo sapiens) (UniProt Q8NGH5)
T13 sequence (whole entry): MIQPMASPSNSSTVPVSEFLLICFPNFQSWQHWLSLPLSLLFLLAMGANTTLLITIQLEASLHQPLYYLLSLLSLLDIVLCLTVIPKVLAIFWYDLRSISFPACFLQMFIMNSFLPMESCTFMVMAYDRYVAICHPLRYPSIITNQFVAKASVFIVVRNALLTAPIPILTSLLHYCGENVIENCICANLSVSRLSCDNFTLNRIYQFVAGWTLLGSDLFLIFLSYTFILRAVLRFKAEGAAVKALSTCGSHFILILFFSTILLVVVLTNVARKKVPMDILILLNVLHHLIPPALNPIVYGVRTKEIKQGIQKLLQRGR
Method in brief: as §1

OR56A3 (Homo sapiens) = target: T14, OR56A3 (Homo sapiens) (UniProt Q8NH54)
T14 sequence (whole entry): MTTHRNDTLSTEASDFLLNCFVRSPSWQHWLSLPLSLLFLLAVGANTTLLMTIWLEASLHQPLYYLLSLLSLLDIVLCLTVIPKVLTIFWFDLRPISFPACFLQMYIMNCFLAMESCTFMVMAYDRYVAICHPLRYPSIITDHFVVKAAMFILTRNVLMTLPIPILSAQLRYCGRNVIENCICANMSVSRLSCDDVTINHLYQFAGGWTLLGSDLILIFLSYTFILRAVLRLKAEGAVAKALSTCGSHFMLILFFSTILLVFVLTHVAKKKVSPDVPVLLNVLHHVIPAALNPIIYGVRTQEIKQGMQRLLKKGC
Method in brief: as §1

OR56A5 (Homo sapiens) = target: T15, OR56A5 (Homo sapiens) (UniProt P0C7T3)
T15 sequence (whole entry): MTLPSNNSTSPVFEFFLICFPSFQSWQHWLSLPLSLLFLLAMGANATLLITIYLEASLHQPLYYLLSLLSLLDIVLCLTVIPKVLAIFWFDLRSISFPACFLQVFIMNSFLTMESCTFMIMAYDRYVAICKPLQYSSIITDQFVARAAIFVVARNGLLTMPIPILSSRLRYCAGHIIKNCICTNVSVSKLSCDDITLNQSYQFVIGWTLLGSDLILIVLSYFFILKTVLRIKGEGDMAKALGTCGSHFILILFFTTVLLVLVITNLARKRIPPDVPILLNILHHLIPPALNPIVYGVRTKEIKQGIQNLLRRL
Method in brief: as §1

OR56B1 (Homo sapiens) = target: T16, OR56B1 (Homo sapiens) (UniProt Q8NGI3)
T16 sequence (whole entry): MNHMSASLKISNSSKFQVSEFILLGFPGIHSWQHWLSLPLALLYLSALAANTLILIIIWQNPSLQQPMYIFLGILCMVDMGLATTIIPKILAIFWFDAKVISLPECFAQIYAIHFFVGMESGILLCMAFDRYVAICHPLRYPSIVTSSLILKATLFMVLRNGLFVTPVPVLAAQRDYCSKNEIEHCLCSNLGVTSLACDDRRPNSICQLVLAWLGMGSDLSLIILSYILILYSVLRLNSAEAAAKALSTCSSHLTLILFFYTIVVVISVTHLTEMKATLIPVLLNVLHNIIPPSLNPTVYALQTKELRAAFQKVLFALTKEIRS
Method in brief: as §1

Measured: odorant receptor agonist call

Chain of OR52J3 (Homo sapiens) (Q8NH60 whole entry): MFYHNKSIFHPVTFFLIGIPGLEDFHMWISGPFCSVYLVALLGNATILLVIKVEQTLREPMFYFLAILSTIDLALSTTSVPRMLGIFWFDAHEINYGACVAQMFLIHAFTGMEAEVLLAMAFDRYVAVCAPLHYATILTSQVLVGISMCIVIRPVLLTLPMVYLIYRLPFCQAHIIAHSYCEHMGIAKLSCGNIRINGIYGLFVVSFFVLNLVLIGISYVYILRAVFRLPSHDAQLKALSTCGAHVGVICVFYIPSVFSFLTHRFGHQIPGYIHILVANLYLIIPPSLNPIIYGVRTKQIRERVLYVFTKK

CC1=NC(C)C(C)S1 (stereo not drawn)
inactive: all assays above

Cc1cnc(C)c(C)n1
inactive: all assays above

CC1=C(O)C(=O)OC1C (stereo not drawn)
inactive: all assays above

CCC1OC(=O)C(O)=C1C (stereo not drawn)
inactive: all assays above
